Measured values as given in ChEMBL document CHEMBL4265991.

What was measured:
[1] = compound: COc1ccccc1-c1nnc(SC2=CS(=O)(=O)c3ccccc32)o1; assay: (§1) Inhibition of recombinant Cryptococcus neoformans His-tagged IMPDH expressed in Escherichia coli BL21 (DE3) at 0.3 uM assessed as Vmax for substrate using IMP as fixed substrate at 500 uM and NAD as second substrate with varying concentrations of 31.25 to 1300 uM (reference value: 1.5 microM/min)
Outline: (§2)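 Recombinant C. neoformans IMPDH, 100 nM final, reaction started by adding enzyme. NADH production monitored at 340 nm. Inhibitor series ran from 20 to 0.31 µM; MPA tested at 312 to 39 nM. Km and Vmax fitted to the Michaelis–Menten equation; inhibition type taken from shifts in Km and Vmax.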

[2] = compound: O=S1(=O)C=C(Sc2nnc(-c3ccccc3)o2)c2ccccc21; assay: as §1; outline: as §2
[3] = compound: COc1ccccc1-c1nnc(SC2=CS(=O)(=O)c3ccccc32)o1; assay: (§3) Inhibition of recombinant Cryptococcus neoformans His-tagged IMPDH expressed in Escherichia coli BL21 (DE3) at 0.3 uM assessed as Km for substrate using IMP as fixed substrate at 500 uM and NAD as second substrate with varying concentrations of 31.25 to 1300 uM (reference value: 257.5 +/- 23 microM); outline: as §2
[4] = compound: O=S1(=O)C=C(Sc2nnc(-c3ccccc3)o2)c2ccccc21; assay: as §3; outline: as §2
[5] = compound: COc1ccccc1-c1nnc(SC2=CS(=O)(=O)c3ccccc32)o1; assay: Inhibition of recombinant Cryptococcus neoformans His-tagged IMPDH expressed in Escherichia coli BL21 (DE3) at 0.3 uM assessed as Kcat for substrate using IMP as fixed substrate at 500 uM and NAD as second substrate with varying concentrations of 31.25 to 1300 uM (reference value: 21.5 /s); outline: as §2
[6] = compound: COc1ccccc1-c1nnc(SC2=CS(=O)(=O)c3ccccc32)o1; assay: (§4) Inhibition of recombinant Cryptococcus neoformans His-tagged IMPDH expressed in Escherichia coli BL21 (DE3) at 0.3 uM assessed as Vmax for substrate using NAD as fixed substrate at 700 uM and IMP as second substrate with varying concentrations of 25 to 800 uM (reference value: 1.5 microM/min); outline: as §2
[7] = compound: O=S1(=O)C=C(Sc2nnc(-c3ccccc3)o2)c2ccccc21; assay: as §4; outline: as §2
[8] = compound: COc1ccccc1-c1nnc(SC2=CS(=O)(=O)c3ccccc32)o1; assay: (§5) Inhibition of recombinant Cryptococcus neoformans His-tagged IMPDH expressed in Escherichia coli BL21 (DE3) at 0.3 uM assessed as Km for substrate using NAD as fixed substrate at 700 uM and IMP as second substrate with varying concentrations of 25 to 800 uM (reference value: 257.5 +/- 23 microM); outline: as §2
[9] = compound: O=S1(=O)C=C(Sc2nnc(-c3ccccc3)o2)c2ccccc21; assay: as §5; outline: as §2
[10] = compound: COc1ccccc1-c1nnc(SC2=CS(=O)(=O)c3ccccc32)o1; assay: (§6) Inhibition of recombinant Cryptococcus neoformans His-tagged IMPDH expressed in Escherichia coli BL21 (DE3) at 0.3 uM assessed as Kcat for substrate using NAD as fixed substrate at 700 uM and IMP as second substrate with varying concentrations of 25 to 800 uM (reference value: 21.5 /s); outline: as §2
[11] = compound: O=S1(=O)C=C(Sc2nnc(-c3ccccc3)o2)c2ccccc21; assay: as §6; outline: as §2
[12] = compound: COc1ccccc1-c1nnc(SC2=CS(=O)(=O)c3ccccc32)o1; assay: (§7) Inhibition of recombinant Cryptococcus neoformans His-tagged IMPDH expressed in Escherichia coli BL21 (DE3) at 2.5 uM assessed as Vmax for substrate using IMP as fixed substrate at 500 uM and NAD as second substrate with varying concentrations of 31.25 to 1300 uM (reference value: 1.5 microM/min); outline: as §2
[13] = compound: O=S1(=O)C=C(Sc2nnc(-c3ccccc3)o2)c2ccccc21; assay: as §7; outline: as §2
[14] = compound: COc1ccccc1-c1nnc(SC2=CS(=O)(=O)c3ccccc32)o1; assay: (§8) Inhibition of recombinant Cryptococcus neoformans His-tagged IMPDH expressed in Escherichia coli BL21 (DE3) at 2.5 uM assessed as Km for substrate using IMP as fixed substrate at 500 uM and NAD as second substrate with varying concentrations of 31.25 to 1300 uM (reference value: 257.5 +/- 23 microM); outline: as §2
[15] = compound: O=S1(=O)C=C(Sc2nnc(-c3ccccc3)o2)c2ccccc21; assay: as §8; outline: as §2
[16] = compound: COc1ccccc1-c1nnc(SC2=CS(=O)(=O)c3ccccc32)o1; assay: (§9) Inhibition of recombinant Cryptococcus neoformans His-tagged IMPDH expressed in Escherichia coli BL21 (DE3) at 2.5 uM assessed as Kcat for substrate using IMP as fixed substrate at 500 uM and NAD as second substrate with varying concentrations of 31.25 to 1300 uM (reference value: 21.5 /s); outline: as §2
[17] = compound: O=S1(=O)C=C(Sc2nnc(-c3ccccc3)o2)c2ccccc21; assay: as §9; outline: as §2
[18] = compound: COc1ccccc1-c1nnc(SC2=CS(=O)(=O)c3ccccc32)o1; assay: (§10) Inhibition of recombinant Cryptococcus neoformans His-tagged IMPDH expressed in Escherichia coli BL21 (DE3) at 2.5 uM assessed as Vmax for substrate using NAD as fixed substrate at 700 uM and IMP as second substrate with varying concentrations of 25 to 800 uM (reference value: 1.5 microM/min); outline: as §2
[19] = compound: O=S1(=O)C=C(Sc2nnc(-c3ccccc3)o2)c2ccccc21; assay: as §10; outline: as §2
[20] = compound: COc1ccccc1-c1nnc(SC2=CS(=O)(=O)c3ccccc32)o1; assay: (§11) Inhibition of recombinant Cryptococcus neoformans His-tagged IMPDH expressed in Escherichia coli BL21 (DE3) at 2.5 uM assessed as Km for substrate using NAD as fixed substrate at 700 uM and IMP as second substrate with varying concentrations of 25 to 800 uM (reference value: 257.5 +/- 23 microM); outline: as §2
[21] = compound: O=S1(=O)C=C(Sc2nnc(-c3ccccc3)o2)c2ccccc21; assay: as §11; outline: as §2
[22] = compound: COc1ccccc1-c1nnc(SC2=CS(=O)(=O)c3ccccc32)o1; assay: (§12) Inhibition of recombinant Cryptococcus neoformans His-tagged IMPDH expressed in Escherichia coli BL21 (DE3) at 2.5 uM assessed as Kcat for substrate using NAD as fixed substrate at 700 uM and IMP as second substrate with varying concentrations of 25 to 800 uM (reference value: 21.5 /s); outline: as §2
[23] = compound: O=S1(=O)C=C(Sc2nnc(-c3ccccc3)o2)c2ccccc21; assay: as §12; outline: as §2
[24] = compound: COc1ccccc1-c1nnc(SC2=CS(=O)(=O)c3ccccc32)o1; assay: (§13) Inhibition of recombinant Cryptococcus neoformans His-tagged IMPDH expressed in Escherichia coli BL21 (DE3) at 10 uM assessed as Vmax for substrate using IMP as fixed substrate at 500 uM and NAD as second substrate with varying concentrations of 31.25 to 1300 uM (reference value: 1.5 microM/min); outline: as §2
[25] = compound: O=S1(=O)C=C(Sc2nnc(-c3ccccc3)o2)c2ccccc21; assay: as §13; outline: as §2
[26] = compound: COc1ccccc1-c1nnc(SC2=CS(=O)(=O)c3ccccc32)o1; assay: (§14) Inhibition of recombinant Cryptococcus neoformans His-tagged IMPDH expressed in Escherichia coli BL21 (DE3) at 10 uM assessed as Km for substrate using IMP as fixed substrate at 500 uM and NAD as second substrate with varying concentrations of 31.25 to 1300 uM (reference value: 257.5 +/- 23 microM); outline: as §2
[27] = compound: O=S1(=O)C=C(Sc2nnc(-c3ccccc3)o2)c2ccccc21; assay: as §14; outline: as §2

B1: Inosine-5'-monophosphate dehydrogenase (Cryptococcus neoformans var. neoformans serotype D (strain JEC21 /ATCC MYA-565) (Filobasidiella neoformans)), Q5KP44 (protein)
chain: MADTNPNAPPRSDSLLNPADALKYLEEYPRGDGLSLQELMDSRKNGGLTYNDFLVLPGHISFPASDVSLQSRATKNIVLNTPFLSSPMDTVTEDRMAIALALHGGLGIIHHNCSAEEQAAMVRRVKKYENGFITDPLCLGPDATVGDVLEIKAKFGFCGVPITETGAPNSKLLGIVTGRDVQFQDAETPIKSVMTTEVVTGSSPITLEKANSLLRETKKGKLPIVDSNGHLVSLVARSDLLKNQNYPYASKVPESKQLYCGAAIGTRPGDKDRLKLLAEAGLDVVVLDSSQGDSVYQIEFIKWIKQTYPKIEIIAGNVVTREQAAQLIAAGADGLRIGMGSGSICITQEVMAVGRPQGTAVYAVAEFASRFGIPCIADGGIGNIGHIAKALALGASAVMMGGLLAGTTESPGEYFYHEGKRVKVYRGMGSIEAMEHTQRGSASGKRSILNLDNAATARYFSEADAVKVAQGVSGDVADKGSINKFVPYLFTGLQHSFQDAGVKSVSELHSCARSGSLRFELRTASAQLEGGVHGLNSYTKRLFA
Vmax [1]: 1.5 µM/min | Vmax [2]: 1.5 µM/min | Km [3]: 278 µM | Km [4]: 307 µM | kcat [5]: 1.5 s⁻¹ | Vmax [6]: 1.4 µM/min | Vmax [7]: 1.1 µM/min | Km [8]: 93 µM | Km [9]: 92.5 µM | kcat [10]: 1.4 s⁻¹ | kcat [11]: 1.1 s⁻¹ | Vmax [12]: 1.5 µM/min | Vmax [13]: 1.3 µM/min | Km [14]: 358 µM | Km [15]: 336 µM | kcat [16]: 1.5 s⁻¹ | kcat [17]: 1.3 s⁻¹ | Vmax [18]: 1 µM/min | Vmax [19]: 0.9 µM/min | Km [20]: 165 µM | Km [21]: 187 µM | kcat [22]: 1 s⁻¹ | kcat [23]: 0.9 s⁻¹ | Vmax [24]: 1 µM/min | Vmax [25]: 1 µM/min | Km [26]: 355 µM | Km [27]: 386 µM
